Test results: the RNAGym collection of RNA variant scans (doi:10.1126/science.aae0568)
Fewer inactive variants are shown than the library holds.

B1: tRNA (parent)
chain: GUUCCGUUGGCGUAAUGGUAACGCGUCUCCCUCCUAAGGAGAAGACUGCGGGUUCGAGUCCCGUACGGAACG

Variants of: B1
Experiment: yeast fitness relative to wild type (ratio to wild type); higher = fitter; tRNA-Arg(CCU), competitive growth, 37 C, YPD
Method in brief: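 Changes in genotype frequencies gave Darwinian fitness relative to wild type. Frequencies were read by 100-nucleotide paired-end sequencing of gene amplicons before and after pooled Saccharomyces cerevisiae strains, carrying tRNA-Arg(CCU) gene variants at the native locus, were competed in YPD at 37°C for 24 hours in six replicates. A genotype was kept only with ≥ 100 starting reads, and estimates < 0.5 were set to 0.5.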

Q: For GUUCCGUUGGCAUAAUAGUAACGCGACUCCCUCCUAAGGUGAAGACUGCGGGUUCGAGUCCCGUACGGAACG [G12A G17A U26A A40U], which yeast fitness is on record?
A: Its yeast fitness is at most 0.5.

Q: With GUUCCGUUGGCAUAAUGAUAACGCGUCUCCUUCCUAAGGAGAAGACUGCGGGUUCGAGUCCCGUACGGAGCG [G12A G18A C31U A70G] as the variant, how does the yeast fitness read?
A: Its yeast fitness is at most 0.5.

Q: For GUUCCGUUGGCAUAAUGGUAACGCAUCUCCCUCCUAAGGAGAAGACUACGGGUUCGAGUCCCGUACGGAACG [G12A G25A G48A], which yeast fitness is on record?
A: The yeast fitness was 0.66.

Q: Which yeast fitness does the source give for GUUCCGUUGGCAUAAUGCUAACGCGUCUCCCUUCUAAGGAGAAGACUGCGGGUUCGAGUCCCGUACGGCACG [G12A G18C C33U A69C] here?
A: The yeast fitness was 0.528.

Q: For GUUCCGUUGGCAUAAUGGUAACGCAUCUCCCUCCUAAGGAGAAGACUGCGGGUUCGAGUCCCGUACAGAACG [G12A G25A G67A], which yeast fitness is on record?
A: Its yeast fitness is 0.625.

Q: Which yeast fitness does the source give for GUUCCGUUGGCAUAAUGGUAACACGUCUCCCUCCUAAGGAGAAGACUGUGGGUUCGAGUUCCGUACAGAACG [G12A G23A C49U C60U G67A] here?
A: The yeast fitness was at most 0.5.

Q: For GUUCCGUUGGCAUAAUGGUAACGCGUCUCCCUCCUAAAGAGAAGACUGCGGGUUCGAGUGCCGUACGGAACG [G12A G38A C60G], which yeast fitness is on record?
A: Its yeast fitness is at most 0.5.

Q: For GUUCCGUUGGCAUAAUGCUAACGCGUUUCCCUCCUAAGGAGAAGACUGCGGGUUAGAGUCCCGUACGGAACG [G12A G18C C27U C55A], which yeast fitness is on record?
A: The yeast fitness was at most 0.5.

Q: For GUUCCGUUGGCAUAAUCGUAACGCCUCUGCCUCCUUAGAAGAAGAUUGCGGGUUUGAGUCCCGUACGGAACG [G12A G17C G25C C29G A36U G39A C46U C55U], which yeast fitness is on record?
A: The yeast fitness was at most 0.5.

Q: Which yeast fitness does the source give for GUUCCGUUGGCAUAAUGGUAACCCGUCUCCCUCCUAAGGAGAAGACUGCGGGUUCCAGUCGCGUACGGAACG [G12A G23C G56C C61G] here?
A: Its yeast fitness is at most 0.5.

Q: For GUUCCGUUGGCAUAAUGGUAACACGUCUCCCUCCGGAGGAGAAGACUGCGGGUUCGCGUCCUGUACGGAACG [G12A G23A U35G A36G A57C C62U], which yeast fitness is on record?
A: The yeast fitness was at most 0.5.

Q: With GUUCCGUUGGCAUAAUGGUAACGCGUCUCCCUCCUAAGGAGAAGAUUGCGCGUUCGAGUCCCGUACGGAACG [G12A C46U G51C] as the variant, how does the yeast fitness read?
A: The yeast fitness was at most 0.5.

Q: With GUUCCGUUGGCAUAAUGGUAACGCAUCUCCCUCCUAAGGAGAAGACUGCGGGUUCAAGUCCCGUACGGAACG [G12A G25A G56A] as the variant, how does the yeast fitness read?
A: The yeast fitness was 0.599.

Q: For GUUCCGUUGGCAUAAUGGUAACGCAUCUCCCUCCUAAGGAGAAGACUGCGGGUUCGAGUCCCGUGCGGAACG [G12A G25A A65G], which yeast fitness is on record?
A: Its yeast fitness is 0.682.

Q: Which yeast fitness does the source give for GUUCCGUUGGCAUAAUGGUAACGCAUCUCCCUCCUAAGGAGAAGACUGCGGGUUCGAGUCCCGUUCGGAACG [G12A G25A A65U] here?
A: Its yeast fitness is 0.756.

Q: Which yeast fitness does the source give for GUUCCGUUGGCAUAAUGGUAACCCGUCUCGCUCCUAUGGAGAAGACUGCGGGUUCGAGUCCUGUUCGGAACG [G12A G23C C30G A37U C62U A65U] here?
A: Its yeast fitness is at most 0.5.

Q: For GUUCCGUUGGCAUAAUAGUACCGCGUCUUCCUCCUAAGGAGAAGACUGCGGGUUCGAGUCCCGUACGGAACG [G12A G17A A21C C29U], which yeast fitness is on record?
A: Its yeast fitness is at most 0.5.

Q: Which yeast fitness does the source give for GUUCCGUUGGCAUAAUGGUAACGCGUCUCCCUCCUAAGGAGAAGAUUGCGGGAUCGAGUCCCGUACGGAACG [G12A C46U U53A] here?
A: The yeast fitness was at most 0.5.

Q: Which yeast fitness does the source give for GUUCCGUUGGCAUAAUGGUAACGCGUCUCCCUCCUAACGAGAAGAGUGGGCGUUCGAGUCUCGUACGGAACG [G12A G38C C46G C49G G51C C61U] here?
A: Its yeast fitness is at most 0.5.

Q: With GUUCCGUUGGCAUAAUGGUAACGCGUCUCCCUGCUAAGGAGAAGAUUGCCGGUUCGAGUCCCGUACGGAACG [G12A C33G C46U G50C] as the variant, how does the yeast fitness read?
A: Its yeast fitness is 0.595.

Q: Which yeast fitness does the source give for GUUCCGUUGGCAUAAUGGUAACGCGUCUCCCUCCUAAGGAGAAGACUGAGAGUUCGAGUCCCGUACGGAACG [G12A C49A G51A] here?
A: Its yeast fitness is at most 0.5.

Q: For GUUCCGUUGGCAUAAUGGUAACGCGUCUCCCUCCUAAAGAGAAGACUGCGGGUUCGAGUCCCGUACGGAACG [G12A G38A], which yeast fitness is on record?
A: The yeast fitness was 0.728.

Q: With GUUCCGUUGGCAUAAUGGUAACACGUCUCCCUCCGAAGGAGAAGACUGCGGGUUCGAAUCCCGUACGGAACG [G12A G23A U35G G58A] as the variant, how does the yeast fitness read?
A: The yeast fitness was at most 0.5.

Q: Which yeast fitness does the source give for GUUCCGUUGGCAUAAUGCCAACGCGUCUUCCUCCUAAGGAGAAGACUGCGGGUUCGAGUCCCGUACGGAACG [G12A G18C U19C C29U] here?
A: The yeast fitness was at most 0.5.

Q: For GUUCCGUUGGCAUAAUGCUAACGCGUCUCCCUCCUAAGGAGUAGACUGCGGGUUCGAGUCCCGUACGGAACG [G12A G18C A42U], which yeast fitness is on record?
A: The yeast fitness was 0.65.

Q: For GUUCCGUUGGCAUAAUGGUAACGCGUCUCCCUGCUAACGAGAAGACUGCGGGUUCGAGUCCCGUACGGAACG [G12A C33G G38C], which yeast fitness is on record?
A: The yeast fitness was at most 0.5.

Q: For GUUCCGUUGGCAUAAUGGUAACGCGUCUCCCUCCUAAGGAGAAGAGUGCGGGUUCGCGUCCCGUACGGAACG [G12A C46G A57C], which yeast fitness is on record?
A: Its yeast fitness is at most 0.5.

Q: With GUUCCGUUGGCAUAAUGGUAACGCGUCUCCCUCCUAAGGAGAAGACUGCGGGUUCGAGUCCAGUACGGAACG [G12A C62A] as the variant, how does the yeast fitness read?
A: Its yeast fitness is 0.823.

Q: For GUUCCGUUGGCAUAAUGGUAACGCGUCUCCCUCCUAAGGAGAAGACUGCGGGUUCGAGUCCUGUACGGAACG [G12A C62U], which yeast fitness is on record?
A: Its yeast fitness is 0.815.

Q: With GUUCCGUUGGCAUAAUGGUAACGCGUCUCCCUACUAAGGGGAAGACUGCGGGUUCGAGUCCCGUACGGAUCG [G12A C33A A40G A70U] as the variant, how does the yeast fitness read?
A: The yeast fitness was at most 0.5.

Q: Which yeast fitness does the source give for GUUCCGUUGGCAUAAUAGUAACGCGUCUCCCUCCUAAGGAGAAGACUGCGGGUUCGAGUCCCGUACGGAACG [G12A G17A] here?
A: The yeast fitness was 0.881.

Q: Which yeast fitness does the source give for GUUCCGUUGGCAUAAUGGUAACGCGUCUCCCUCCUAAGGAGAAGACUGUGGGUUCGAGUCCUGUACGGAACG [G12A C49U C62U] here?
A: The yeast fitness was 0.68.

Q: Which yeast fitness does the source give for GUUCCGUUGGCAUAAUGGUAACGCGUCUCCCUCCUAAAGAGAAGACUGCGGGUUCCAGUCCAGUCCGGAACG [G12A G38A G56C C62A A65C] here?
A: Its yeast fitness is at most 0.5.

Q: With GUUCCGUUGGCAUAAUGAUAACGCGUUUCCCUCCUAAGGAGAAGAUUACGGGUUCGAGUCCCGUACGGAACG [G12A G18A C27U C46U G48A] as the variant, how does the yeast fitness read?
A: The yeast fitness was at most 0.5.

Q: With GUUCCGUUGGCAUAAUGGUAACGCGUCUCCCUCCUAAGGAGAAGACUGCGGGUUCGAGUCCUAUACGGAACG [G12A C62U G63A] as the variant, how does the yeast fitness read?
A: The yeast fitness was at most 0.5.

Q: For GUUCCGUUGGCAUAAUGGUAACGCAUCUCCCUCCUAAGGAGAAGACUGCGGGUUCGAGUCCCGUACGGAACG [G12A G25A], which yeast fitness is on record?
A: Its yeast fitness is 0.819.

Q: With GUUCCGUUGGCAUAAUGCUAACGCGUCUCCCUCCUAAGGAGAAGACUGCGGGUUCGAGUCCCGUACGGAACG [G12A G18C] as the variant, how does the yeast fitness read?
A: Its yeast fitness is 0.591.
